The source made the active and inactive calls. The calls are words filed in the database; no cut-off is given here.
Legend:
Histone deacetylase 4 = Histone deacetylase 4 (Homo sapiens, UniProt P56524); test: Inhibition of recombinant human HDAC4 using fluorogenic substrate by fluorescence assay
Mus musculus [1] = test: Toxicity in human RPMI8226 cells xenografted in athymic nude mouse assessed as body weight loss at 50 to 100 mg/kg, ip qd measured daily during first week followed by twice per week; format: organism-based; details: in vivo
Method in brief: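 RPMI-8226 xenograft nude mice (male, 5–6 wk) dosed i.p. daily in 5% DMSO + 5% Cremophor in D5W. Body weight measured daily for the first week, then twice weekly.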

PC-3 [2] = test: Antitumor activity against human PC3 cells xenografted in athymic nude mouse assessed as tumor growth inhibition at 100 mg/kg, po qd administered daily measured twice per week relative to control; format: functional; details: PC-3, po, read-out: TGI
Method in brief: (§1)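 Male athymic nude mice (5–6 wk) given 1 × 10⁷ PC3 cells s.c.; randomized by tumor size at ~150–350 mm³. Oral dosing daily, vehicle 5% DMSO + 5% Cremophor in D5W. Caliper volumes twice weekly, (length × width²)/2; %TGI = {1-[(Tt/T0)/(Ct/C0)]/1-[C0/Ct]}*100 against vehicle controls.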

PC-3 [3] = test: Antiproliferative activity against human PC3 cells measured after 48 hrs by sulforhodamine-B assay; format: functional, cell-based; details: PC-3, 48 h
RPMI-8226 [4] = test: Antitumor activity against human RPMI8226 cells xenografted in athymic nude mouse assessed as tumor growth inhibition at 100 mg/kg, ip qd measured twice per week relative to control; format: functional; details: RPMI-8226, ip, read-out: TGI
Method in brief: (§2)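 Male athymic nude mice (5–6 wk) implanted s.c. with 1 × 10⁷ RPMI-8226 myeloma cells; randomized by tumor size at ~150–350 mm³. Daily i.p. injection, vehicle 5% DMSO + 5% Cremophor in D5W. Tumor volume by calipers twice weekly as (length × width²)/2; %TGI derived from treated vs control volume ratios at time t and time 0.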

PC-3 [5] = test: Antitumor activity against human PC3 cells xenografted in athymic nude mouse assessed as tumor growth inhibition at 200 mg/kg, po qd administered daily measured twice per week relative to control; format: functional; details: PC-3, po, read-out: TGI; method in brief: as §1
HCT-116 = test: Antiproliferative activity against human HCT116 cells measured after 48 hrs by sulforhodamine-B assay; format: functional, cell-based; details: HCT-116, 48 h
Homo sapiens [6] = species: Homo sapiens; test: Inhibition of HDAC in human PC3 cells assessed as increase in histone-H3 acetylation by Western blot analysis; format: cell-based
Method in brief: (§3)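 PC3 prostate cancer cells treated, then lysed in 20 mM Tris-HCl pH 7.5 with 150 mM NaCl, EDTA/EGTA, phosphatase and protease inhibitors, 0.1% Triton X-100. Lysates spun 13,000 rpm for 30 min, then immunoblotted for acetylated α-tubulin and acetylated histone H3.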

Histone deacetylase 9 = Histone deacetylase 9 (Homo sapiens, UniProt Q9UKV0); test: Inhibition of recombinant human HDAC9 using fluorogenic substrate by fluorescence assay
RPMI-8226 [7] = test: Antitumor activity against human RPMI8226 cells xenografted in athymic nude mouse assessed as tumor growth inhibition at 50 mg/kg, ip qd measured twice per week relative to control; format: functional; details: RPMI-8226, ip, read-out: TGI; method in brief: as §2
Mus musculus [8] = test: Toxicity in human PC3 cells xenografted in athymic nude mouse assessed as body weight loss at 100 to 200 mg/kg, po qd administered daily measured daily during first week followed by twice per week; format: organism-based; details: in vivo
Method in brief: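 PC3 xenograft nude mice (male, 5–6 wk) given daily oral drug in 5% DMSO + 5% Cremophor in D5W. Body weight recorded daily in week one, then twice weekly, compared with vehicle group.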

RPMI-8226 [9] = test: Antitumor activity against human RPMI8226 cells xenografted in ip dosed athymic nude mouse assessed as tumor growth inhibition administered once daily measured twice per week; format: functional, organism-based; method in brief: as §2
Homo sapiens [10] = species: Homo sapiens; test: Inhibition of HDAC in human PC3 cells assessed as increase in alpha-tubulin acetylation by Western blot analysis; format: cell-based; method in brief: as §3
Sus scrofa = species: Sus scrofa; test: Inhibition of purified porcine tubulin polymerization measured every 1 min for 30 mins
Histone deacetylase 2 = Histone deacetylase 2 (Homo sapiens, UniProt Q92769); test: Inhibition of recombinant human HDAC2 using fluorogenic substrate by fluorescence assay
Homo sapiens [11] = species: Homo sapiens; test: Inhibition of tubulin polymerization in human PC3 cells assessed as […] in MPM2 expression at 0.01 to 10 uM by Western blot analysis; format: cell-based
Histone deacetylase 7 = biological target: T1, Histone deacetylase 7 (Homo sapiens, UniProt Q8WUI4); test: Inhibition of recombinant human HDAC7 using fluorogenic substrate by fluorescence assay
T1 sequence (Q8WUI4 whole entry): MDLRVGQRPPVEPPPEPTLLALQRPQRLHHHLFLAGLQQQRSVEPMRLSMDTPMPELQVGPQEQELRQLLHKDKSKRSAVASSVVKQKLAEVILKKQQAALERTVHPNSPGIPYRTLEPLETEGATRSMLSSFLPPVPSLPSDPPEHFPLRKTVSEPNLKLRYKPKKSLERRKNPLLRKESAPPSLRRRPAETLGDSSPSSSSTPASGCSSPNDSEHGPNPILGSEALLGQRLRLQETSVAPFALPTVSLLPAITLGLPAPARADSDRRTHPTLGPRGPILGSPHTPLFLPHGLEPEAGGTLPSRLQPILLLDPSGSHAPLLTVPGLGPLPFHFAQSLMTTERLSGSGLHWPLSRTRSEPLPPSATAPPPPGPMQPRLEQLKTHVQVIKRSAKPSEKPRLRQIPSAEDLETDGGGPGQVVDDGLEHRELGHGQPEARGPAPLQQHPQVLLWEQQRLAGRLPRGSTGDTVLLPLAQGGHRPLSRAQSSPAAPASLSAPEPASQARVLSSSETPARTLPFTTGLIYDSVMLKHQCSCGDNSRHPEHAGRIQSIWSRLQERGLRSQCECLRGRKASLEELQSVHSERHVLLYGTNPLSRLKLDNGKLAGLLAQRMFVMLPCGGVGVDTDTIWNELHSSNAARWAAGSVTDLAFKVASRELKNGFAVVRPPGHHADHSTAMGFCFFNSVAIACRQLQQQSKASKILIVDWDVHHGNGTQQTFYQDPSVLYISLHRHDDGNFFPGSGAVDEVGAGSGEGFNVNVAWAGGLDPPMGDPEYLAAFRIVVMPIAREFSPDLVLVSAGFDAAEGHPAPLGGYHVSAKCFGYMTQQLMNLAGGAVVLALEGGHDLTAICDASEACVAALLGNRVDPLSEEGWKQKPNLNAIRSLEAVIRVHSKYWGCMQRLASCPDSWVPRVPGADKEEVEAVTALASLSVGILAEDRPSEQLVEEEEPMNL

Homo sapiens [12] = species: Homo sapiens; test: Inhibition of HDAC in human PC3 cells assessed as increase in alpha-tubulin acetylation at 0.01 to 10 uM by Western blot analysis; format: cell-based; method in brief: as §3

Histone deacetylase 4, sequence (P56524 whole entry): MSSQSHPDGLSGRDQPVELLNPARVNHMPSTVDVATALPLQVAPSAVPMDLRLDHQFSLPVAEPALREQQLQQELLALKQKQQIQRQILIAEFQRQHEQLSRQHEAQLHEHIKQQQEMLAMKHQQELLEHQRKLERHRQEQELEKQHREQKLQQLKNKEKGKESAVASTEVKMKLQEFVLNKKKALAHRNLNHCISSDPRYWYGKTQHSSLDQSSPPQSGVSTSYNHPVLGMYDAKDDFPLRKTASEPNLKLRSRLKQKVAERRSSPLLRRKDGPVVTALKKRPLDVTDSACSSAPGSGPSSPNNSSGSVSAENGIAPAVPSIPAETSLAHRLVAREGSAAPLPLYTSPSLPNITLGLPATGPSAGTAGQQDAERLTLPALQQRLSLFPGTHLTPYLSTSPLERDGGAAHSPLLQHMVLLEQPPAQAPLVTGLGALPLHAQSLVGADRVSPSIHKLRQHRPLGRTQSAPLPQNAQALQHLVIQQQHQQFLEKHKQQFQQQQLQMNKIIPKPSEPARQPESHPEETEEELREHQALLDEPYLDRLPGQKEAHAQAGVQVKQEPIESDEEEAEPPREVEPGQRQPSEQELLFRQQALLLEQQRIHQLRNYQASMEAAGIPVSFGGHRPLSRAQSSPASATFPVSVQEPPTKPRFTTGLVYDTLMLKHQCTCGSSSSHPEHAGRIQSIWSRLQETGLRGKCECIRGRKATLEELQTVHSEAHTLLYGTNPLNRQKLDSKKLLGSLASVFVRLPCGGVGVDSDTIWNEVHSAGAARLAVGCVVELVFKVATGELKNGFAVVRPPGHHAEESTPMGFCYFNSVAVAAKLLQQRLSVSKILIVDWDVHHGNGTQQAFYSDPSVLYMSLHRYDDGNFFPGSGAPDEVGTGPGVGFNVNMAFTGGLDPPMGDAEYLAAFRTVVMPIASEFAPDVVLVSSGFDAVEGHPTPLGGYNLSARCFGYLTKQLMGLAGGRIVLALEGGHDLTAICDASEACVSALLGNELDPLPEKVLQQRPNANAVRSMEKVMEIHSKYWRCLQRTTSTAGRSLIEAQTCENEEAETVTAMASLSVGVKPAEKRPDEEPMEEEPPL
Histone deacetylase 9, sequence (Q9UKV0 whole entry): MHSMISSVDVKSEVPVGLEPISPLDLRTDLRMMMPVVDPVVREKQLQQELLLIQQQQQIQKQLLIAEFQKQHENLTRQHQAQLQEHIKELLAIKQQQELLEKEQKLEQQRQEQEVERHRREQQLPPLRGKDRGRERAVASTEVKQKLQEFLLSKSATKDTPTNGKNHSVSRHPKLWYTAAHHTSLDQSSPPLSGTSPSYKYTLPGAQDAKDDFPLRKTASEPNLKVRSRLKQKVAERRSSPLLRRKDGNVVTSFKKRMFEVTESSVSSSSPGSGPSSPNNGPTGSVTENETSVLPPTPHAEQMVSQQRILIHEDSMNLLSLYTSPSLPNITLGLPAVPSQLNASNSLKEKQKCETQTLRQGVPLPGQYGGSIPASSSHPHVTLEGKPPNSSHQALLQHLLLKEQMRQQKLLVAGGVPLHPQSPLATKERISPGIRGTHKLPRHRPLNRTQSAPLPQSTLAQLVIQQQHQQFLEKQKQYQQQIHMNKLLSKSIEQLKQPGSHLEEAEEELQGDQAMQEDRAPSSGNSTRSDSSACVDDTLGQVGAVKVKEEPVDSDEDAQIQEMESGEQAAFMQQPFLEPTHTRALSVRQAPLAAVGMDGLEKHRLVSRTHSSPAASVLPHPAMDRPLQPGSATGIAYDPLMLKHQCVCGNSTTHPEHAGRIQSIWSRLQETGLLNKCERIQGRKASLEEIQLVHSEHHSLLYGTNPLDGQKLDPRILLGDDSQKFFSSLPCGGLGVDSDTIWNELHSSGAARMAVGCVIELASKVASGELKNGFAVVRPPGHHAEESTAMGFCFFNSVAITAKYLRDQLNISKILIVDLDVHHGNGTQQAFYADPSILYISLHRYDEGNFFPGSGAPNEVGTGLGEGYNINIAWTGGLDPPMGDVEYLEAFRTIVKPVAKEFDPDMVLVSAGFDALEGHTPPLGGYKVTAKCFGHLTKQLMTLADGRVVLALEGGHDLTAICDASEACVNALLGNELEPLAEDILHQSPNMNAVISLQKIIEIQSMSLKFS
Histone deacetylase 2, sequence (Q92769 whole entry): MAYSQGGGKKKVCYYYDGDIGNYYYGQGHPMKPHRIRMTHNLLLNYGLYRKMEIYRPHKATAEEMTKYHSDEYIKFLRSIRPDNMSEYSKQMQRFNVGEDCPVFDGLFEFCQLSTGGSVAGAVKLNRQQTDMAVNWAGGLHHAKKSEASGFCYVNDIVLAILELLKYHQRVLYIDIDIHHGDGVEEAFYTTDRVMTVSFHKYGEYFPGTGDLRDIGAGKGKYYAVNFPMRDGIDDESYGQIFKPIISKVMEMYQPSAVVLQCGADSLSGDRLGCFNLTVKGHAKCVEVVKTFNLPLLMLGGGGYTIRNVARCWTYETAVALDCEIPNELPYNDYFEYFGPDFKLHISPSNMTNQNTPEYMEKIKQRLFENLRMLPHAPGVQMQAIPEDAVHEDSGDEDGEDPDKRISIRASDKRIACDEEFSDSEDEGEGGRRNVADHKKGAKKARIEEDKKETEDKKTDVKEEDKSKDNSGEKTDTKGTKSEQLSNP

Row | SMILES | IC50 (Histone deacetylase 4; read-out: IC50) [nM] | Activity (Mus musculus [1]) | inhibition in vivo at 100 mg/kg (PC-3 [2]) [%] | IC50 (PC-3 [3]) [nM] | inhibition in vivo at 100 mg/kg (RPMI-8226 [4]) [%] | inhibition in vivo at 200 mg/kg (PC-3 [5]) [%] | IC50 (HCT-116) [nM] | inhibition (Homo sapiens [6]) | IC50 (Histone deacetylase 9; read-out: IC50) [nM] | inhibition in vivo at 50 mg/kg (RPMI-8226 [7]) [%] | Activity (Mus musculus [8]) | TGI (RPMI-8226 [9]) | alpha-tubulin acetylation increase (Homo sapiens [10]) | inhibition (Sus scrofa) | IC50 (Histone deacetylase 2) [nM] | inhibition (Homo sapiens [11]) | IC50 (Histone deacetylase 4) | IC50 (Histone deacetylase 7) | IC50 (Histone deacetylase 9) | inhibition (Homo sapiens [12])
1 | COc1ccc2c(C(=O)c3cc(OC)c(OC)c(OC)c3)cn(Cc3ccc(C(=O)NO)cc3)c2c1 | 1980 | Non-Toxic | 24.8 | 179 | 58.2 | 68.5 | 485 | Dose-dependent effect | 1680 | 35.8 | Non-Toxic | Dose-dependent effect | Dose-dependent effect | Dose-dependent effect | 1410 | Active |  |  |  | 
2 | COc1ccc2c(C(=O)c3cc(OC)c(OC)c(OC)c3)cn(S(=O)(=O)c3cccc(/C=C/C(=O)NO)c3)c2c1 |  |  |  | 33.1 |  |  | 43.9 |  |  |  |  |  |  |  | 3220 | Active | Not Active | Not Active | Not Active | Active
